# pIC50: −log10 of the molar value.
# How the values were obtained:
# DMS-273 = experiment: Growth inhibition of human DMS-273 cells measured after 48 hrs by sulforhodamine B assay; type: functional
# Summary of the method: (§1)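 Panel of 39 human cancer cell lines tested at the Japanese Foundation for Cancer Research. Five concentrations per compound, spanning 10⁻¹¹–10⁻⁷ M, 10⁻¹⁰–10⁻⁶ M or 10⁻⁸–10⁻⁴ M, were used to build dose-response curves. GI₅₀ is the concentration giving 50% growth inhibition relative to control.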
# MKN-1 = experiment: Growth inhibition of human MKN-1 cells measured after 48 hrs by sulforhodamine B assay; type: functional; summary of the method: as §1
# DMS-114 = experiment: Growth inhibition of human DMS-114 cells measured after 48 hrs by sulforhodamine B assay; type: functional; summary of the method: as §1
# MKN-28 = experiment: Growth inhibition of human MKN-28 cells measured after 48 hrs by sulforhodamine B assay; type: functional; summary of the method: as §1
# MDA-MB-231 = experiment: Growth inhibition of human MDA-MB-231 cells measured after 48 hrs by sulforhodamine B assay; type: functional; summary of the method: as §1
# HCT-116 = experiment: Growth inhibition of human HCT-116 cells measured after 48 hrs by sulforhodamine B assay; type: functional; summary of the method: as §1
# MKN-45 = experiment: Growth inhibition of human MKN-45 cells measured after 48 hrs by sulforhodamine B assay; type: functional; summary of the method: as §1
# OVCAR-3 = experiment: Growth inhibition of human OVCAR-3 cells measured after 48 hrs by sulforhodamine B assay; type: functional; summary of the method: as §1
# OVCAR-8 = experiment: Growth inhibition of human OVCAR-8 cells measured after 48 hrs by sulforhodamine B assay; type: functional; summary of the method: as §1
# SNB-78 = experiment: Growth inhibition of human SNB-78 cells measured after 48 hrs by sulforhodamine B assay; type: functional; summary of the method: as §1
# SNB-75 = experiment: Growth inhibition of human SNB-75 cells measured after 48 hrs by sulforhodamine B assay; type: functional; summary of the method: as §1
# [1] = Growth inhibition of human HBC5 cells measured after 48 hrs by sulforhodamine B assay; type: functional; summary of the method: as §1
# LOX IMVI = experiment: Growth inhibition of human LOX IMVI cells measured after 48 hrs by sulforhodamine B assay; type: functional; summary of the method: as §1
# St-4 = experiment: Growth inhibition of human St-4 cells measured after 48 hrs by sulforhodamine B assay; type: functional; summary of the method: as §1
# [2] = Selectivity index, ratio of IC50 for mouse HDAC6 expressed in 293T cells to IC50 for human HDAC1 expressed in 293T cells using Ac-KGLGK(Ac)-MCA as substrate incubated for 30 mins in presence of 0.1 mM DTT by fluorescence plate reader assay; conditions: 0.5 h
# Summary of the method: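 Ratio of HDAC6 IC₅₀ to HDAC1 IC₅₀, taken as selectivity for class I HDAC1 over class II HDAC6. Both enzyme assays were run in the presence of 0.1 mM DTT.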
# U-251 = experiment: Growth inhibition of human U-251 cells measured after 48 hrs by sulforhodamine B assay; type: functional; summary of the method: as §1
# ACHN = experiment: Growth inhibition of human ACHN cells measured after 48 hrs by sulforhodamine B assay; type: functional; summary of the method: as §1
# SF-295 = experiment: Growth inhibition of human SF-295 cells measured after 48 hrs by sulforhodamine B assay; type: functional; summary of the method: as §1
# [3] = Growth inhibition of human HBC4 cells measured after 48 hrs by sulforhodamine B assay; type: functional; summary of the method: as §1
# DU-145 = experiment: Growth inhibition of human DU-145 cells measured after 48 hrs by sulforhodamine B assay; type: functional; summary of the method: as §1
# SF-268 = experiment: Growth inhibition of human SF-268 cells measured after 48 hrs by sulforhodamine B assay; type: functional; summary of the method: as §1
# SF-539 = experiment: Growth inhibition of human SF-539 cells measured after 48 hrs by sulforhodamine B assay; type: functional; summary of the method: as §1
# Histone deacetylase 1 = Histone deacetylase 1 (Homo sapiens, UniProt Q13547); experiment: Inhibition of human HDAC1 expressed in 293T cells using Ac-KGLGK(Ac)-MCA as substrate incubated for 30 mins in presence of 0.1 mM DTT by fluorescence plate reader assay; set-up: species or system HEK293T
# Sequence of Histone deacetylase 1 (Q13547 whole entry): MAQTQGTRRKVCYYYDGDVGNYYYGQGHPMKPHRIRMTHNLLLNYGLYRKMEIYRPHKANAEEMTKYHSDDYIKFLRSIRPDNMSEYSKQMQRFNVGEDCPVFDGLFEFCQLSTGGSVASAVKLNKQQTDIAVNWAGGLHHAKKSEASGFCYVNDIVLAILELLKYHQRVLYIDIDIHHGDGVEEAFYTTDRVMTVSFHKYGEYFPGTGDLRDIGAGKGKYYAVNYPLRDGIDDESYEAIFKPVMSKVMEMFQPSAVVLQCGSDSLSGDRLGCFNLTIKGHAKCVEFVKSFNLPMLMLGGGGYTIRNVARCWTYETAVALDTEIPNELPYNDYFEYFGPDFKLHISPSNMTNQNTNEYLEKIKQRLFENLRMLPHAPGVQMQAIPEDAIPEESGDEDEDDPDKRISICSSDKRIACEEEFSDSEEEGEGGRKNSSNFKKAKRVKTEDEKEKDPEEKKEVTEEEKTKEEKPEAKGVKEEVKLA
# MCF7 = experiment: Growth inhibition of human MCF7 cells measured after 48 hrs by sulforhodamine B assay; type: functional; summary of the method: as §1
# HT-29 = experiment: Growth inhibition of human HT-29 cells measured after 48 hrs by sulforhodamine B assay; type: functional; summary of the method: as §1
# NCI-H226 = experiment: Growth inhibition of human NCI-H226 cells measured after 48 hrs by sulforhodamine B assay; type: functional; summary of the method: as §1
# [4] = target: T1, Protein deacetylase HDAC6 (Mus musculus, UniProt Q9Z2V5); experiment: Inhibition of mouse HDAC6 expressed in 293T cells using Ac-KGLGK(Ac)-MCA as substrate incubated for 30 mins in presence of 0.1 mM DTT by fluorescence plate reader assay; set-up: species or system HEK293T
# T1 sequence (Q9Z2V5 whole entry): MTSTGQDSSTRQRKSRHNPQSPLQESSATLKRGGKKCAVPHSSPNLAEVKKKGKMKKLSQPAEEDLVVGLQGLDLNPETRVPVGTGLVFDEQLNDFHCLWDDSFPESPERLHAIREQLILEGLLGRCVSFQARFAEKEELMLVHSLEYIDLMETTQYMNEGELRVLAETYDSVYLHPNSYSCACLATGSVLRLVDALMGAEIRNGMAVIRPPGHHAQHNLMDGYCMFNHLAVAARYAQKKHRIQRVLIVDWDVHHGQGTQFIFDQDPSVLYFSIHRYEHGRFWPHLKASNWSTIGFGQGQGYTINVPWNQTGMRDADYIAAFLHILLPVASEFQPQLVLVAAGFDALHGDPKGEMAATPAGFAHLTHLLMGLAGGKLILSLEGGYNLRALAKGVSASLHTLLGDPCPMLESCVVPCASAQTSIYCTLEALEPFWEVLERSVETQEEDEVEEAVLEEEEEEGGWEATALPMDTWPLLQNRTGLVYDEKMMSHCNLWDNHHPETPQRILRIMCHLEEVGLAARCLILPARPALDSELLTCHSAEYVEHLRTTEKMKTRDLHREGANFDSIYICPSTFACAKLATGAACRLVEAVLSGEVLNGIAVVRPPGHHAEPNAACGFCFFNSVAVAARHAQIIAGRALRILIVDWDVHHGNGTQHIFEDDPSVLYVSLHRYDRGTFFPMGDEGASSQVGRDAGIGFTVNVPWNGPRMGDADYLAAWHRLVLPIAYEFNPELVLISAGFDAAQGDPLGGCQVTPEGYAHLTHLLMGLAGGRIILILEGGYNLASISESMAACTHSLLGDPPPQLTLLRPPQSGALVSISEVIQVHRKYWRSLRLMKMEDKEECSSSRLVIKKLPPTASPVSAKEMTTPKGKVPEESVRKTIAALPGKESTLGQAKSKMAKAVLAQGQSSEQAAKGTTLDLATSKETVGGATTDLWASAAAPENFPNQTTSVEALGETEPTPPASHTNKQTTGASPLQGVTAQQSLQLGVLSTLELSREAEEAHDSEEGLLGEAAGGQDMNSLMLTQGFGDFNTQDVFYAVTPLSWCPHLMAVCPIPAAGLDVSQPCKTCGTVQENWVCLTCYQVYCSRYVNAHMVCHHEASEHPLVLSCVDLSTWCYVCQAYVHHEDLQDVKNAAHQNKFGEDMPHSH
# Summary of the method: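 HDAC enzyme assay run in the presence of 0.1 mM dithiothreitol (DTT); IC₅₀ determined.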
# NCI-H460 = experiment: Growth inhibition of human NCI-H460 cells measured after 48 hrs by sulforhodamine B assay; type: functional; summary of the method: as §1
# [5] = Growth inhibition of human BSY1 cells measured after 48 hrs by sulforhodamine B assay; type: functional; conditions: BSY-1; summary of the method: as §1
# SK-OV-3 = experiment: Growth inhibition of human SK-OV-3 cells measured after 48 hrs by sulforhodamine B assay; type: functional; summary of the method: as §1
# MKN-74 = experiment: Growth inhibition of human MKN-74 cells measured after 48 hrs by sulforhodamine B assay; type: functional; summary of the method: as §1
# NCI-H23 = experiment: Growth inhibition of human NCI-H23 cells measured after 48 hrs by sulforhodamine B assay; type: functional; summary of the method: as §1
# KM12 = experiment: Growth inhibition of human KM12 cells measured after 48 hrs by sulforhodamine B assay; type: functional; summary of the method: as §1
# PC-3 = experiment: Growth inhibition of human PC-3 cells measured after 48 hrs by sulforhodamine B assay; type: functional; summary of the method: as §1
# OVCAR-4 = experiment: Growth inhibition of human OVCAR-4 cells measured after 48 hrs by sulforhodamine B assay; type: functional; summary of the method: as §1
# HCC 2998 = experiment: Growth inhibition of human HCC 2998 cells measured after 48 hrs by sulforhodamine B assay; type: functional; summary of the method: as §1
# OVCAR-5 = experiment: Growth inhibition of human OVCAR-5 cells measured after 48 hrs by sulforhodamine B assay; type: functional; summary of the method: as §1
# RXF 631 = experiment: Growth inhibition of human RXF 631 cells measured after 48 hrs by sulforhodamine B assay; type: functional; summary of the method: as §1
# NCI-H522 = experiment: Growth inhibition of human NCI-H522 cells measured after 48 hrs by sulforhodamine B assay; type: functional; summary of the method: as §1
# MKN-7 = experiment: Growth inhibition of human MKN-7 cells measured after 48 hrs by sulforhodamine B assay; type: functional; summary of the method: as §1
# HCT-15 = experiment: Growth inhibition of human HCT-15 cells measured after 48 hrs by sulforhodamine B assay; type: functional; summary of the method: as §1
# A549 = experiment: Growth inhibition of human A549 cells measured after 48 hrs by sulforhodamine B assay; type: functional; summary of the method: as §1
compound,measurement,setting,value
CC(C)C[C@H]1NC(=O)[C@H]2CSSCC/C=C/[C@H](CC(=O)N[C@H](C(C)C)C(=O)N2)OC(=O)CNC1=O,GI50,DMS-273,74 nM
same,GI50,MKN-1,21 nM
same,GI50,DMS-114,36 nM
same,GI50,MKN-28,270 nM
same,GI50,MDA-MB-231,39 nM
same,GI50,HCT-116,22 nM
same,GI50,MKN-45,240 nM
same,GI50,OVCAR-3,40 nM
same,GI50,OVCAR-8,42 nM
same,GI50,SNB-78,30 nM
same,GI50,SNB-75,43 nM
same,GI50,[1],270 nM
same,GI50,LOX IMVI,23 nM
same,GI50,St-4,230 nM
same,Ratio IC50,[2],8804
same,GI50,U-251,10 nM
same,GI50,ACHN,200 nM
same,GI50,SF-295,1100 nM
same,GI50,[3],70 nM
same,GI50,DU-145,37 nM
same,GI50,SF-268,11 nM
same,GI50,SF-539,57 nM
same,pIC50,Histone deacetylase 1,9.02
same,GI50,MCF7,52 nM
same,GI50,HT-29,33 nM
same,GI50,NCI-H226,59 nM
same,pIC50,[4],5.07
same,GI50,NCI-H460,39 nM
same,GI50,[5],69 nM
same,GI50,SK-OV-3,23 nM
same,GI50,MKN-74,44 nM
same,GI50,NCI-H23,39 nM
same,GI50,KM12,33 nM
same,GI50,PC-3,69 nM
same,GI50,OVCAR-4,87 nM
same,GI50,HCC 2998,27 nM
same,GI50,OVCAR-5,31 nM
same,GI50,RXF 631,68 nM
same,GI50,NCI-H522,10 nM
same,GI50,MKN-7,280 nM
same,GI50,HCT-15,590 nM
same,GI50,A549,23 nM

# Source: ChEMBL document CHEMBL4715745, “Synthesis and biological evaluation of novel FK228 analogues as potential isoform selective HDAC inhibitors” (Eur J Med Chem, 2016)
